Source: ChEMBL document CHEMBL3352347, “ΔF508-CFTR correctors: synthesis and evaluation of thiazole-tethered imidazolones, oxazoles, oxadiazoles, and thiadiazoles” (Bioorg Med Chem Lett, 2014)

target: Cystic fibrosis transmembrane conductance regulator (Homo sapiens, UniProt P13569); assay: (§1) Activity of human CFTR F508 deletion mutant expressed in FRT cells assessed as potentiation of genistein-induced iodine ion influx after 24 hrs by YFP-H148Q/I152L fluorescent quenching assay; format: cell-based; details: frt
Sequence (P13569 as listed by the source): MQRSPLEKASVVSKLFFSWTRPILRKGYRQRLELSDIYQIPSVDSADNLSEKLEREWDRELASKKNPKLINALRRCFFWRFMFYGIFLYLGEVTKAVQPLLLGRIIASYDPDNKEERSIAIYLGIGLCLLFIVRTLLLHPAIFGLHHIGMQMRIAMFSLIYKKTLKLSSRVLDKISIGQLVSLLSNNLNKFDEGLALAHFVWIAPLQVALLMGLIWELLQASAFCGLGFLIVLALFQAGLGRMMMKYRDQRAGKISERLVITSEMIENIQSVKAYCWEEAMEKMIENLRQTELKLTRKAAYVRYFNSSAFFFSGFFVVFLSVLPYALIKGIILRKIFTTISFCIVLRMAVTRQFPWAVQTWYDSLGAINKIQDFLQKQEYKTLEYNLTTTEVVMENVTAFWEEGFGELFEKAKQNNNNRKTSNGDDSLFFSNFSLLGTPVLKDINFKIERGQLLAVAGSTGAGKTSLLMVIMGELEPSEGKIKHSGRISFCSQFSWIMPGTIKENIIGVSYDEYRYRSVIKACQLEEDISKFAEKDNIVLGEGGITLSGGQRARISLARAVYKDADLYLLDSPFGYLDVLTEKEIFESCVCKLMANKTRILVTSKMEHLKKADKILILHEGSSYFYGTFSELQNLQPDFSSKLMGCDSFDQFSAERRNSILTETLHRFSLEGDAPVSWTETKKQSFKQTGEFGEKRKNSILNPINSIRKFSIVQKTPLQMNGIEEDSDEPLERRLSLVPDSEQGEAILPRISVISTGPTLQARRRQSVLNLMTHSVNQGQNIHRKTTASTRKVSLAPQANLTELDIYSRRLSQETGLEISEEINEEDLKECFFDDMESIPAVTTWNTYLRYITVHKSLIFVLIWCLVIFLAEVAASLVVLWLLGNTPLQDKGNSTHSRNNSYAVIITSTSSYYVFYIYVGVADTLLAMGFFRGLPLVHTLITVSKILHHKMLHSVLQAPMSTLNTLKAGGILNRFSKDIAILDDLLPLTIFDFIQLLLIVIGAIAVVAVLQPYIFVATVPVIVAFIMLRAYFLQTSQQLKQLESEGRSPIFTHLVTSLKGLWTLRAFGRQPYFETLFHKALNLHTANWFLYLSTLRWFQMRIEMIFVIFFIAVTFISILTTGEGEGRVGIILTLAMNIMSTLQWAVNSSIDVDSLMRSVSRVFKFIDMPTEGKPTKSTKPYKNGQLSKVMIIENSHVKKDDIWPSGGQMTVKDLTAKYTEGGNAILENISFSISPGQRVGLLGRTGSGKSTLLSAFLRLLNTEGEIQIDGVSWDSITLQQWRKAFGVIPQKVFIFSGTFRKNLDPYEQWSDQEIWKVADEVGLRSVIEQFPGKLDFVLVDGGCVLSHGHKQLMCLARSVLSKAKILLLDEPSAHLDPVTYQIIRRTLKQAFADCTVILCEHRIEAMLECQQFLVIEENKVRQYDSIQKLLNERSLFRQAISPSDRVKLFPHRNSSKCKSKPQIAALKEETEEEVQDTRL
Method in brief: (§2)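 FRT cells co-expressing human ΔF508-CFTR and the iodide-sensitive YFP-H148Q/I152L sensor were incubated 24 h with each compound. Iodide influx, used as a chloride surrogate, was then read from the kinetics of YFP quenching after iodide addition, with cells stimulated by a cAMP agonist plus genistein. Corrector activity was derived from influx versus concentration data.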

EC50 | Compound
Not Active | COc1ccc(Cl)cc1-n1cc(-c2sc(NC(=O)C(C)(C)C)nc2C)[nH]c1=O
Not Active | COc1ccc(Cl)cc1Nc1nnc(-c2csc(NC(=O)C(C)(C)C)n2)s1
Not Active | COc1ccc(Cl)cc1Nc1nc(C)c(-c2csc(NC(=O)C(C)(C)C)n2)s1

target: Cystic fibrosis transmembrane conductance regulator (Homo sapiens, UniProt P13569, F508DEL); assay: as §1; format: cell-based; details: not given; method in brief: as §2
Sequence (P13569 as listed by the source): as above

EC50 [nM] | Compound
870 | COc1ccc(Cl)cc1Nc1nc(-c2sc(NC(=O)C(C)(C)C)nc2C)cs1
740 | COc1ccc(Cl)cc1Nc1ncc(-c2sc(NC(=O)C(C)(C)C)nc2C)o1
660 | COc1ccc(Cl)cc1Nc1nnc(-c2csc(NC(=O)C(C)(C)C)n2)o1
590 | COc1ccc(Cl)cc1Nc1nc(-c2nnc(NC(=O)C(C)(C)C)o2)cs1
